From ChEMBL document CHEMBL2321751, “Optimization of chloronitrobenzamides (CNBs) as therapeutic leads for human African trypanosomiasis (HAT)” (J Med Chem, 2013)
≈ marks a conversion by molar mass, not a printed value.

Tests used:
[1] = Half life in mouse liver microsomes; assay type: ADME, Microsome
In short: (§1)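 Liver microsomes (human: pooled from 200 mixed-gender donors; mouse: female […]) were diluted in 0.1 M potassium phosphate, pH 7.4, with EDTA, then spiked from a 2 mM DMSO/acetonitrile compound stock. Reactions were started with cofactor solutions A+B and kept at 37 °C with shaking. Samples at 0, 0.5, 1, 2 and 4 h were quenched with cold methanol containing 10 μM warfarin and analysed by UPLC-MS (SIR). k = −2.303 × slope of log peak-area ratio versus time; t1/2 = 0.693/k.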

[2] = Kinetic solubility of the compound in PBS buffer at pH 7.4 after 18 hrs by UV spectrophotometric analysis; assay type: physicochemical; settings: for Kinetic_solubility: buffer, pH 7.4, 18 h, BLD = below limit of detection; for solubility kinetic at 18 h: PBS buffer, pH 7.4, read-out: Kinetic_solubility
In short: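 Compound from a 10 mM stock was added to PBS pH 7.4 and left 18 h at room temperature. The suspension was filtered, and the filtrate was mixed 1:1 with 1-propanol. Solubility was derived from UV spectrum AUC (250–500 nm) relative to a 1-propanol/PBS reference. Run in triplicate.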

[3] = system: Trypanosoma brucei brucei; experiment: Antitrypanosomal activity against Trypanosoma brucei brucei 221 after 48 hrs by Cell Titre Glo assay; assay type: functional, organism-based; settings: Trypanosoma brucei, 221, 48 h
In short: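 Bloodstream-form parasites grown in HMI-9 with 10% heat-inactivated FBS, 10% Serum Plus and penicillin/streptomycin at 37 °C, 5% CO₂, to 1 × 10⁶ cells/mL. Diluted to 1 × 10⁴ cells/mL, then dosed with a DMSO dilution series by pin transfer. Incubated 48 h at 37 °C, 5% CO₂. Viability read by CellTiter-Glo luminescence. EC₅₀ from a variable-slope sigmoidal fit. Mean of six replicates, errors as 95% CI.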

HEK293 = experiment: Cytotoxicity against HEK293 cells after 72 hrs by Cell Titre Glo assay; assay type: cell-based; settings: Homo sapiens, HEK293, 72 h
In short: (§2)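 Human cells grown to 80% confluence were plated in 384-well format and received compound dilutions by pin tool. After 72 h at 37 °C in 5% CO2, viability was measured by CellTiter-Glo luminescence.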

[4] = Permeability of the compound at pH 7.4 by PAMPA; assay type: ADME; settings: for Papp: PAMPA, read-out: permeability
In short: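 Compound (10 mM DMSO stock) was diluted in system solution buffer pH 7.4 and placed in the donor chamber of a PAMPA sandwich whose membrane was coated with GIT lipid. Acceptor buffer filled the acceptor chamber, and the assembly was stirred for 30 min. Donor and acceptor UV spectra (250–500 nm) were compared with a reference to give the permeability coefficient. Run in triplicate.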

BJ = experiment: Cytotoxicity against human BJ cells after 72 hrs by Cell Titre Glo assay; assay type: cell-based; in short: as §2
HepG2 = experiment: Cytotoxicity against human HepG2 cells after 72 hrs by Cell Titre Glo assay; assay type: cell-based; settings: HepG2, 72 h; in short: as §2
[5] = system: Trypanosoma brucei rhodesiense; experiment: Antitrypanosomal activity against bloodstream forms of wild type Trypanosoma brucei rhodesiense STIB900 after 70 hrs by Alamar Blue assay; assay type: functional, organism-based; settings: STIB900, 70 h
In short: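 T. b. rhodesiense STIB 900 was cultured in MEM with Earle's salts and Baltz supplements (0.2 mM 2-mercaptoethanol, 1 mM Na-pyruvate, 0.5 mM hypoxanthine, 15% heat-inactivated horse serum). 2000 bloodstream forms per well were exposed to serial drug dilutions for 70 h at 37 °C in humidified 5% CO2. Resazurin followed for 2–4 h, read by fluorescence (ex 536/em 588 nm). IC50 came from sigmoidal curves by linear regression.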

[6] = Half life in human liver microsomes; assay type: ADME, Microsome; in short: as §1
Raji = experiment: Cytotoxicity against human Raji cells after 72 hrs by Cell Titre Glo assay; assay type: cell-based; in short: as §2
[7] = system: Trypanosoma brucei gambiense; experiment: Antitrypanosomal activity against Trypanosoma brucei gambiense STIB930 after 70 hrs by Alamar Blue assay; assay type: functional, organism-based; settings: STIB930, 70 h
In short: (§3)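 T. b. gambiense strains were grown in HMI-9 with 15% heat-inactivated FBS and 5% human serum. 10000 trypanosomes per well were seeded into serial drug dilutions and held 70 h at 37 °C in humidified 5% CO2. Resazurin was then added for a further 4–6 h, and fluorescence was read (ex 536/em 588 nm). IC50 was taken by linear regression from sigmoidal dose-inhibition curves.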

[8] = Kinetic solubility of the compound in PBS buffer at pH 3.0 after 18 hrs by UV spectrophotometric analysis; assay type: physicochemical; settings: read-out: Kinetic_solubility
[9] = Permeability of the compound at pH 3.0 by PAMPA; assay type: ADME; settings: read-out: permeability
[10] = system: Trypanosoma brucei gambiense; experiment: Antitrypanosomal activity against Trypanosoma brucei gambiense DAL 898R after 70 hrs by Alamar Blue assay; assay type: functional, organism-based; in short: as §3
[11] = system: Trypanosoma brucei brucei; experiment: Antitrypanosomal activity against blood stream stage of Trypanosoma brucei brucei after 48 hrs by Cell Titre Glo assay; assay type: functional, organism-based
In short: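 Culture-adapted parasites were grown in HMI-9 with 10% heat-inactivated FBS, 10% Serum Plus and penicillin/streptomycin to 1 × 10⁶ cells/mL, then diluted to 1 × 10⁴ cells/mL. DMSO dilution series were pin-transferred and plates held 48 h at 37 °C in 5% CO2. After 30 min at room temperature, CellTiter-Glo was added and luminescence read after 8 min.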

[12] = system: Trypanosoma brucei gambiense; experiment: Antitrypanosomal activity against Trypanosoma brucei gambiense KO48 after 70 hrs by Alamar Blue assay; assay type: functional, organism-based; settings: KO48, 70 h; in short: as §3

Compound	half-life [1] [h]	Kinetic_solubility [2]	EC50 [3] [nM]	EC50 (HEK293) [nM]	Papp [4] [×10⁻⁶ cm/s]	EC50 (BJ) [nM]	EC50 (HepG2) [nM]	EC50 [5] [nM]	half-life [6] [h]	EC50 (Raji) [nM]	EC50 [7] [nM]	permeability ([4]; pampa, BLD = below limit of detection)	solubility kinetic at 18 h [8] [µM]	Papp [9] [×10⁻⁶ cm/s]	solubility kinetic at 18 h [2] [µM]	EC50 [10] [nM]	EC50 [11] [nM]	EC50 [12] [nM]
Cc1ccc(-c2nc3ccccc3s2)cc1NC(=O)c1cc([N+](=O)[O-])ccc1Cl	> 4	BLD	6	> 14000	41	> 14000	> 14000	13	> 4	> 14000	36	–	–	–	–	–	–	–
COc1ccc(-c2nc3ccccc3s2)cc1NC(=O)c1cc([N+](=O)[O-])ccc1Cl	> 4	BLD	120	> 25000	–	> 25000	> 25000	73	3.7	> 25000	63	BLD	–	–	–	–	–	–
Cc1ccc(-c2nc3ccccc3s2)cc1NC(=O)c1cc([N+](=O)[O-])c(N2CCNCC2)cc1Cl	> 4	–	–	> 25000	4	14500	> 25000	7	> 4	> 25000	2	–	1.15 (≈ 0.584 µg/mL)	0.6	0.08 (≈ 0.0406 µg/mL)	–	–	–
O=C(Nc1ccc(F)c(-c2nc3ccccc3s2)c1)c1cc([N+](=O)[O-])c(N2CCNCC2)cc1Cl	> 4	–	58	> 25000	–	> 25000	> 25000	140	> 4	> 25000	170	–	–	–	–	–	–	–
CN1CCN(c2cc(Cl)c(C(=O)Nc3cccc(-c4nc5ccccc5s4)c3)cc2[N+](=O)[O-])CC1	0.81	BLD	110	14200	366	> 25000	8600	210	3.3	14500	160	–	46 (≈ 23.4 µg/mL)	108	–	–	–	–
O=C(Nc1cccc(-c2nc3ccccc3s2)c1)c1cc([N+](=O)[O-])c(N2CCNCC2)cc1Cl	–	–	190	12700	276	> 25000	5300	–	–	> 25000	–	–	0.98 (≈ 0.484 µg/mL)	< 1	0.72 (≈ 0.356 µg/mL)	–	–	–
O=C(Nc1cccc(-c2nc3ccccc3s2)c1)c1cc([N+](=O)[O-])c(N2CCOCC2)cc1Cl	–	–	220	> 25000	18	> 25000	> 25000	–	–	> 25000	–	–	0.07 (≈ 0.0346 µg/mL)	106	0.37 (≈ 0.183 µg/mL)	–	–	–
O=C(Nc1ccc2oc(-c3ccc(F)cc3)nc2c1)c1cc([N+](=O)[O-])ccc1Cl	–	–	6000	–	–	–	–	3800	–	–	420	–	–	–	–	4400	640	2600
Cc1ccc(-c2nc3ccccc3s2)cc1NC(=O)c1cc([N+](=O)[O-])c(N2CCN(C)CC2)cc1Cl	1.3	–	41	> 25000	74	> 25000	> 25000	11	1.6	> 25000	1	–	0.56 (≈ 0.292 µg/mL)	60	0.7 (≈ 0.365 µg/mL)	–	–	–
O=C(Nc1cccc(-c2nc3ccccc3o2)c1)c1cc([N+](=O)[O-])ccc1Cl	–	–	480	> 25000	45	> 25000	> 25000	370	–	> 25000	210	–	–	–	0.47 (≈ 0.185 µg/mL)	620	290	460
O=C(Nc1ccc(Cl)c(C(F)(F)F)c1)c1cc([N+](=O)[O-])ccc1Cl	–	–	1100	> 27000	8	> 27000	> 27000	1800	–	> 27000	820	–	–	–	0.58 (≈ 0.22 µg/mL)	1600	–	1300
O=C(Nc1nc(-c2ccc(F)c(F)c2)cs1)c1cc([N+](=O)[O-])ccc1Cl	–	BLD	2500	8300	37	> 27000	> 27000	1500	–	13000	560	–	–	–	–	1600	–	630
O=C(Nc1cccc(-c2nc3ccccc3s2)c1)c1cc([N+](=O)[O-])ccc1Cl	0.18	–	190	> 27000	12	> 27000	> 25000	160	1	> 27000	110	–	0.51 (≈ 0.209 µg/mL)	51	0.58 (≈ 0.238 µg/mL)	200	–	170
N=C(N)c1ccc(OCCCCCOc2ccc(C(=N)N)cc2)cc1 [PENTAMIDINE]	–	–	12	–	–	–	–	0.6	–	–	0.7	–	–	–	–	0.9	–	51
